Experimental data from different studies.
Sample: plasma

COc1cc2c3c(n(CCCN4CCOCC4)c(=O)c2cc1OC)-c1cc2c(cc1C3=O)OCO2  Cmax (male Fischer 344 rat; intravenous; 12 mg/m²; single dose): 406 ng/mL
CCN(CC)C(=O)[C@@]1(c2ccccc2)C[C@H]1CN  half-life (male cynomolgus monkey; oral; 30 mg/kg): 378 min
CN(C(=O)n1cnc(-c2ccc[n+]([O-])c2)c1)C1CCCCC1  half-life (male cynomolgus monkey; oral; 0.3 mg/kg): 132 min
CCOC(=O)[C@@]12C[C@@H]1[C@@H](n1ccc3c(NC)nc(C#Cc4ccc(Cl)s4)nc31)[C@H](O)[C@@H]2O  Cmax (male Sprague-Dawley rat; oral; 1 mg/kg): 9.97 ng/mL
CCCC[C@@H]1NC(=O)[C@H](Cc2ccc(O)cc2)NC(=O)[C@@H]2CCCN2C(=O)[C@H](CC(=O)O)NC(=O)[C@H](C)NC(=O)[C@H](Cc2ccccc2)NC(=O)[C@@H]2CSCCC(=O)N3CN(CN(C3)C(=O)CCSC[C@@H](C(=O)N[C@@H](C)C(N)=O)NC1=O)C(=O)CCSC[C@H](NC(C)=O)C(=O)N[C@@H](CC(C)(C)C)C(=O)N1CCC[C@H]1C(=O)N[C@@H](CCC(=O)O)C(=O)N[C@H](CCCCNC(=O)CCc1cn(CCOCCOCCOCCOCCOCCC(=O)N[C@H]3CSCCC(=O)N4CN5CN(C4)C(=O)CCSC[C@H](NC(=O)[C@@H](CC(=O)O)NC(=O)[C@H](Cc4cccc6ccccc46)NC(=O)[C@@H]4CCCN4C3=O)C(=O)N[C@@H](CCSC)C(=O)N[C@@H](CCCCNC(=N)N)C(=O)N[C@@H](CC(=O)O)C(=O)N[C@@H](Cc3c[nH]c4ccccc34)C(=O)N[C@@H](CO)C(=O)N[C@@H]([C@@H](C)O)C(=O)N3CCC[C@H]3C(=O)N3C[C@H](O)C[C@H]3C(=O)N[C@@H](Cc3c[nH]c4ccccc34)C(=O)N[C@H](C(N)=O)CSCCC5=O)nn1)C(=O)N1CCC[C@H]1C(=O)N[C@@H](Cc1ccc(O)cc1)C(=O)N2  half-life (cynomolgus monkey; intravenous; 1 mg/kg; infusion): 30 min
C=CC(=O)N1CC2CC(n3nc(-c4ccc(C(=O)Nc5ccccn5)cc4)c4c(N)ncnc43)CC2C1 (centres unmarked)  Cmax (male Wistar rat; oral; 30 mg/kg): 1260 ng/mL
CC(C)(O)c1cn(-c2ccc(-c3cc(F)c(CO)c(S(C)(=O)=O)c3)cc2F)c(C(C)(C)c2c(Cl)cccc2Cl)n1  half-life (male cynomolgus monkey; intravenous; 1 mg/kg; single dose): 600 to 720 min
CCc1cc(C(=O)NC)c2nccc(N3CCc4c(cc(Cn5ccnc5)cc4-c4cn(C)nc4C(F)(F)F)C3=O)c2c1  Cmax (male Sprague-Dawley rat; oral; 50 mg/kg): 18400 ng/mL
